This is an account of results in ChEMBL document CHEMBL2390911, “Synthesis and structure-activity relationships of 2-amino-3-carboxy-4-phenylthiophenes as novel atypical protein kinase C inhibitors” (Bioorg Med Chem Lett, 2013).

Test [1] has as its target T1, Protein kinase C zeta type (Homo sapiens, UniProt Q05513).
T1 sequence (Q05513 whole entry): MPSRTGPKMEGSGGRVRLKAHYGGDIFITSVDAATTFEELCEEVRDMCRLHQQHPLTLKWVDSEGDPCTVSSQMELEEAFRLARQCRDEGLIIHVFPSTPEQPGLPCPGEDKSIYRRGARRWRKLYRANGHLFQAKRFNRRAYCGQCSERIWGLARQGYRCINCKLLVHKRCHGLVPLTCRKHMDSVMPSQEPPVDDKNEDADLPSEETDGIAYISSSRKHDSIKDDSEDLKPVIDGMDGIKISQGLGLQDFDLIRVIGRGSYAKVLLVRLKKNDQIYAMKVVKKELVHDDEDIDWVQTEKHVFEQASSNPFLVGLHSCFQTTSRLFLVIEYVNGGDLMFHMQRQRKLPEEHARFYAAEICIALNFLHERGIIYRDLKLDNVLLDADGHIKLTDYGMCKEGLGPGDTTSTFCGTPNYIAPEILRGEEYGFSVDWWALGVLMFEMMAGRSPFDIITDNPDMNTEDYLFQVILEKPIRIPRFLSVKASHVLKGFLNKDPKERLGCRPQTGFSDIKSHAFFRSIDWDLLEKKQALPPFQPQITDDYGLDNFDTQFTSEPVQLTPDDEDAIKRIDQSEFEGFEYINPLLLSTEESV
Put plainly: Inhibition of atypical PKCzeta in HEK293 cells assessed as TNF-induced NFkappaB activation incubated for 3 hrs prior to TNF induction measured after 5 hrs by bright-glo luciferase reporter gene assay. The format is cell-based. (In general: Reporter assays use an easily measured gene product as a stand-in for the process of interest.)

Test [2] is described as follows: Inhibition of atypical PKCzeta in bovine retinal endothelial cells assessed as TNFalpha/VEGF-induced endothelial permeability preincubated for 30 mins followed by TNFalpha induction for 1 hr and VEGF induction for 30 mins measured every 30 mins for 4 hrs by Transwell assay. To be noted: Bos taurus, Endothelial cell. Type of test: cell-based. In short, it runs like this: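 Retinal endothelial monolayers were given a 5-point compound dose-response, then VEGF/TNF was added for 1.5 h. Flux of 70kDa RITC-dextran across the monolayer was the read-out. Data are the mean of at least n≥8, repeated in independent experiments. EC50 was derived from a variable-slope dose-response fit.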

Test [3] deals with Voltage-gated inwardly rectifying potassium channel KCNH2 (Homo sapiens, UniProt Q12809). Put plainly: Inhibition of human ERG.
Test [4] deals with T1, Protein kinase C zeta type. Put plainly: Inhibition of atypical PKCzeta (unknown origin) using CREBtide as substrate incubated for 1 hr measured every 2.5 mins by ADP Quest assay.
For test [5], the target named is T2, Protein kinase C iota type (Homo sapiens, UniProt P41743).
T2 sequence (P41743 whole entry): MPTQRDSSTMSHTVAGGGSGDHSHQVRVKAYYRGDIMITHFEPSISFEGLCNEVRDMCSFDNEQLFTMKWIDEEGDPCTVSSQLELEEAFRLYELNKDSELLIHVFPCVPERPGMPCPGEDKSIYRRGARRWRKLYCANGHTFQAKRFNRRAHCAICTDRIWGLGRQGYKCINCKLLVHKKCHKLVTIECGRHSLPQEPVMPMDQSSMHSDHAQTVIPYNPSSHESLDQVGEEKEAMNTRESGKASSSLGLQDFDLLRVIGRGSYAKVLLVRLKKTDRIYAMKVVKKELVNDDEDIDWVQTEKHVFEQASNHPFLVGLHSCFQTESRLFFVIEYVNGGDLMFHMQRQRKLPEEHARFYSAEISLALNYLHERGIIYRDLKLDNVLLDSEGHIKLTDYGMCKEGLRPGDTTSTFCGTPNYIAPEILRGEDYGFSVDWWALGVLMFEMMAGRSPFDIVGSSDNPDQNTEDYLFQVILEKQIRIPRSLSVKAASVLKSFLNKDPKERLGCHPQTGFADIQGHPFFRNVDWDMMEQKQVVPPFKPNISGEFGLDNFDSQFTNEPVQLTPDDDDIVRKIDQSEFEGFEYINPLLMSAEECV
The test is described as follows: Inhibition of atypical PKCiota (unknown origin) using CREBtide as substrate incubated for 1 hr measured every 2.5 mins by ADP Quest assay.

Voltage-gated inwardly rectifying potassium channel KCNH2, sequence (Q12809 whole entry): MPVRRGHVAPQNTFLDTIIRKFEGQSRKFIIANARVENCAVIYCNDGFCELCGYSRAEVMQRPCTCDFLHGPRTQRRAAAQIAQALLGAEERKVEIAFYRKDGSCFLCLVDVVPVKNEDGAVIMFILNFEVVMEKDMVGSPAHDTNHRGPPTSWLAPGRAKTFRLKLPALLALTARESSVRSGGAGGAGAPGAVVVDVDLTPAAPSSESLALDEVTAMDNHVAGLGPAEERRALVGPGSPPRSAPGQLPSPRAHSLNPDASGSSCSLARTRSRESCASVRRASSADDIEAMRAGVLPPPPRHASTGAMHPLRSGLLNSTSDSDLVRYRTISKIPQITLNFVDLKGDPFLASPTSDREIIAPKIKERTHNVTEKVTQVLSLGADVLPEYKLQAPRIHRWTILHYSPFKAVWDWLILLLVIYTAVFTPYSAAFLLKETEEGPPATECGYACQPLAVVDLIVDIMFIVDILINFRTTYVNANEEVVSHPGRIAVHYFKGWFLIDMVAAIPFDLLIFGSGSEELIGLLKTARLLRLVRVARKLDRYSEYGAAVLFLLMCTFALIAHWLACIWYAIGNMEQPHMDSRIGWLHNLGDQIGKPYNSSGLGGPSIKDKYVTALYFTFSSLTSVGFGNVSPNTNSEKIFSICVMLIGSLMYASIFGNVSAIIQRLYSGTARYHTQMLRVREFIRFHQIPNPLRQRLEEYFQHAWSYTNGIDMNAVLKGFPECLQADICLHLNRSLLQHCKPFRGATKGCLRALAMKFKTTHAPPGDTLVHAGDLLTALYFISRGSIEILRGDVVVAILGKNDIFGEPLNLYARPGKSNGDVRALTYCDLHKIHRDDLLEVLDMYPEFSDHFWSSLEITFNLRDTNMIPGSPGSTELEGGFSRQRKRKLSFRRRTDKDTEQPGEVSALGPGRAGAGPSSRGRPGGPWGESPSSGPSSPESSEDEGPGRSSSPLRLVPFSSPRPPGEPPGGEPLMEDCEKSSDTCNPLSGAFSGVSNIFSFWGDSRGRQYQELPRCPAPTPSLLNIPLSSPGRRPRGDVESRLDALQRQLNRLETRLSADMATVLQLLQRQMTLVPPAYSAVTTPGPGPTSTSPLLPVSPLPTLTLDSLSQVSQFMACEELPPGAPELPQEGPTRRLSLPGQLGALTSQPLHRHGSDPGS

Broadly, the EC50 is the concentration that produces a half-maximal response. For `O=C(c1ccc(Nc2nccc(-c3cc4ccccc4s3)n2)cc1)N1CCC(N2CCCC2)CC1`, the values for the EC50 in test [1] and in test [2] were 3 nM and 1 nM, respectively.
As usually defined, the IC50 is the concentration at which inhibition is half-maximal. A lower IC50 goes with greater potency. With `COc1ccc(-c2csc(N)c2C(=O)OC(C)C)cc1OC`, the concentration for half-maximal inhibition (IC50) in test [3] was more than 10000 nM.
Consider `COc1ccc(-c2csc(N)c2C(=O)OCc2ccccc2)cc1OC`, for which the EC50 in test [1] was determined as 2 nM. Further, in test [4], 6000 nM corresponded to half-maximal inhibition (IC50).
Take `COc1cccc(COC(=O)c2c(-c3ccc(OC)c(OC)c3)csc2N)c1`: the EC50 in test [1] is 1 nM; in test [2] it was more than 100 nM. In addition, the results for the IC50 in test [3] and in test [5] were 1000 nM and 900 nM, respectively.
Regarding `CCOC(=O)c1c(-c2ccc(N)cc2)csc1N`, the EC50 in test [1] was determined as 1 nM; in test [2], 270 nM. Moreover, the IC50 in test [4] was found to be 2000 nM.
`CCOC(=O)c1c(-c2ccc(N(C)C)cc2)csc1N`: the IC50 in test [3] was more than 10000 nM; in test [5], 900 nM. Further, in test [2], the EC50 was 280 nM.
As to `CCOC(=O)c1c(-c2ccc3c(c2)OCO3)csc1N`, the figures for the EC50 in test [1] and in test [2] were 2 nM and 20 nM, respectively. In addition, the half-inhibitory concentration (IC50) in test [4] and in test [5] was 2000 nM throughout.
For the molecule `CCOC(=O)c1c(-c2ccc(OC)cc2F)csc1N`, in test [1], the EC50 is 10 nM. In test [4], this molecule gave an IC50 of 4000 nM.
